# Residues, ends and D or L forms follow the SMILES beside them. *: point of attachment. X2 = O=C(c1cc(-c2nc3ccc([N+](=O)[O-])cc3[nH]2)ccc1O)*
# Experiments:
# [1] = Growth inhibition of EAC cells at 31.25 ug/mL after 3 hrs; type: functional; conditions: Mus musculus, Ehrlich
# Method in brief: (§1)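 DLA and EAC cells passaged intraperitoneally in albino mice, harvested after 15–20 days and adjusted to 1 × 10⁶ cells/mL. Dilutions in Dulbecco's medium (500–31.25, some down to 3.91 µg/mL; 5-FU reference) mixed 1:1 with cells and held 3 h at 37 °C. Trypan blue exclusion gave % growth inhibition; CTC50 by graphical extrapolation.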
# [2] = Growth inhibition of EAC cells at 500 ug/mL after 3 hrs; type: functional; conditions: Mus musculus, Ehrlich; method in brief: as §1
# [3] = Growth inhibition of EAC cells at 250 ug/mL after 3 hrs; type: functional; conditions: Mus musculus, Ehrlich; method in brief: as §1
# [4] = Growth inhibition of EAC cells after 3 hrs; type: functional; conditions: Mus musculus, Ehrlich; method in brief: as §1
# [5] = Anthelmintic activity against Megascoplex konkanensis ICARBC 211 assessed as mean death time; type: functional
# Method in brief: (§2)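 Earthworms exposed to test suspensions at 2 mg mL^-1 (0.2% w/v), made by triturating compound with Tween 80 (0.5%) and distilled water, then mechanically stirred 30 min. Mebendazole suspension prepared alike as reference. Paralysis and death times recorded; death confirmed by no movement in 50 °C water. Means from triplicate sets.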
# Pontoscolex corethrurus [6] = test: Anthelmintic activity against Pontoscolex corethrurus ICARBC 408 assessed as mean paralyzing time; type: functional; method in brief: as §2
# Candida albicans [7] = test: Antifungal activity against Candida albicans MUCC 29 after 48 hrs by disc diffusion method; type: functional
# Method in brief: (§3)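 Agar well diffusion on plates inoculated with spore suspension in normal saline from cultures on Sabouraud's broth. Wells punched and loaded with test samples or griseofulvin at 10 mg mL^-1, with DMSO as negative control. Incubated 48 h at 37 °C.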
# [8] = Growth inhibition of DLA cells at 125 ug/mL after 3 hrs; type: functional; conditions: Mus musculus; method in brief: as §1
# Escherichia coli [9] = test: Antibacterial activity against Escherichia coli NCIM 2065 after 18 hrs by disc diffusion method; type: functional
# Method in brief: (§4)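 Modified Kirby-Bauer disc diffusion. Plates inoculated with spore suspension (about 6 × 10⁴ spores mL^-1). Sterile 6 mm paper discs carried test samples at 10 mg mL^-1; ciprofloxacin disc as reference, DMF disc as negative control. Plates held 18 h at 37 °C. Inhibition zone diameters (mm) averaged over triplicate sets.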
# Aspergillus niger = test: Antifungal activity against Aspergillus niger MUCC 177 after 48 hrs by disc diffusion method; type: functional; method in brief: as §3
# Escherichia coli [10] = test: Antibacterial activity against Escherichia coli NCIM 2065 after 18 hrs by tube dilution method; type: functional; conditions: NCIM 2065, 18 h
# Trichophyton benhamiae [11] = test: Antifungal activity against Trichophyton mentagrophytes MUCC 665 after 48 hrs by disc diffusion method; type: functional, Arthroderma benhamiae; method in brief: as §3
# Candida albicans [12] = test: Antifungal activity against Candida albicans MUCC 29 after 48 hrs by tube dilution method; type: functional
# Method in brief: (§5)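 Tube dilution MIC as for bacteria (seven concentrations, 200–3.1 […]), with DMSO in place of DMF. Tubes inoculated with fungal culture and incubated 48 h at 37 °C. MIC read from presence or absence of growth.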
# [13] = Anthelmintic activity against Megascoplex konkanensis ICARBC 211 assessed as mean paralyzing time; type: functional; method in brief: as §2
# Staphylococcus aureus [14] = test: Antibacterial activity against Staphylococcus aureus NCIM 2079 after 18 hrs by disc diffusion method; type: functional; method in brief: as §4
# [15] = Growth inhibition of EAC cells at 125 ug/mL after 3 hrs; type: functional; conditions: Mus musculus, Ehrlich; method in brief: as §1
# Trichophyton benhamiae [16] = test: Antifungal activity against Trichophyton mentagrophytes MUCC 665 after 48 hrs by tube dilution method; type: functional, Arthroderma benhamiae; method in brief: as §5
# Eudrilus [17] = test: Anthelmintic activity against Eudrilus sp. assessed as mean paralyzing time; type: functional; method in brief: as §2
# Pontoscolex corethrurus [18] = test: Anthelmintic activity against Pontoscolex corethrurus ICARBC 408 assessed as mean death time; type: functional
# Method in brief: (§6)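 Earthworms exposed to test suspensions at 2 mg mL−1, prepared by triturating compound with Tween 80 (0.5%) and distilled water, stirring 30 min, then diluting to 0.2% w/v. Mebendazole suspension was made the same way. Death was confirmed by moving worms into 50 °C warm water and looking for movement. Mean death time (min) taken from triplicate sets.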
# Pseudomonas aeruginosa [19] = test: Antibacterial activity against Pseudomonas aeruginosa NCIM 2034 after 18 hrs by disc diffusion method; type: functional; method in brief: as §4
# Staphylococcus aureus [20] = test: Antibacterial activity against Staphylococcus aureus NCIM 2079 after 18 hrs by tube dilution method; type: functional; conditions: NCIM 2079, 18 h
# Method in brief: (§7)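 Tube dilution MIC. Stock diluted in sterile broth to seven concentrations from 200 to 3.1 […]. Each tube inoculated with one loopful of test bacterium and incubated 18 h at 37 °C. MIC read from presence or absence of growth.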
# [21] = Growth inhibition of DLA cells at 500 ug/mL after 3 hrs; type: functional; conditions: Mus musculus; method in brief: as §1
# Microsporum audouinii [22] = test: Antifungal activity against Microsporum audouinii MUCC 545 after 48 hrs by disc diffusion method; type: functional; method in brief: as §3
# Bacillus subtilis [23] = test: Antibacterial activity against Bacillus subtilis NCIM 2063 after 18 hrs by tube dilution method; type: functional; conditions: NCIM 2063, 18 h; method in brief: as §7
# Eudrilus [24] = test: Anthelmintic activity against Eudrilus sp. assessed as mean death time; type: functional; method in brief: as §6
# [25] = Growth inhibition of DLA cells at 31.25 ug/mL after 3 hrs; type: functional; conditions: Mus musculus; method in brief: as §1
# [26] = Growth inhibition of DLA cells after 3 hrs; type: functional; conditions: Mus musculus; method in brief: as §1
# Bacillus subtilis [27] = test: Antibacterial activity against Bacillus subtilis NCIM 2063 after 18 hrs by disc diffusion method; type: functional; method in brief: as §4
# [28] = Growth inhibition of DLA cells at 62.5 ug/mL after 3 hrs; type: functional; conditions: Mus musculus; method in brief: as §1
# Microsporum audouinii [29] = test: Antifungal activity against Microsporum audouinii MUCC 545 after 48 hrs by tube dilution method; type: functional; method in brief: as §5
# [30] = Growth inhibition of EAC cells at 62.5 ug/mL after 3 hrs; type: functional; conditions: Mus musculus, Ehrlich; method in brief: as §1
# Pseudomonas aeruginosa [31] = test: Antibacterial activity against Pseudomonas aeruginosa NCIM 2034 after 18 hrs by tube dilution method; type: functional; conditions: NCIM 2034, 18 h; method in brief: as §7
# [32] = Growth inhibition of DLA cells at 250 ug/mL after 3 hrs; type: functional; conditions: Mus musculus; method in brief: as §1
Compound,inhibition at 31.25 µg/mL [1] [%],inhibition at 500 µg/mL [2] [%],inhibition at 250 µg/mL [3] [%],CC50 [4] [µM],TIME [5] [h],Time (Pontoscolex corethrurus [6]) [min],inhibition zone (IZ) (Candida albicans [7]) [mm],inhibition at 125 µg/mL [8] [%],inhibition zone (IZ) (Escherichia coli [9]) [mm],inhibition zone (IZ) (Aspergillus niger) [mm],MIC (Escherichia coli [10]) [µg/mL],inhibition zone (IZ) (Trichophyton benhamiae [11]) [mm],MIC (Candida albicans [12]) [µg/mL],TIME [13] [h],inhibition zone (IZ) (Staphylococcus aureus [14]) [mm],inhibition at 125 µg/mL [15] [%],MIC (Trichophyton benhamiae [16]) [µg/mL],Time (Eudrilus [17]) [min],Time (Pontoscolex corethrurus [18]) [min],inhibition zone (IZ) (Pseudomonas aeruginosa [19]) [mm],further results
Cc1cc2nc(-c3c(I)cc(C(=O)N[C@@H](Cc4cnc[nH]4)C(=O)N4CCC[C@H]4C(=O)O)cc3I)[nH]c2cc1C,7.14,35.7,28.6,> 665,0.373,17.38,25,34.2,18,14,12.5,13,6,0.228,13,10.7,6,13.37,29.33,27,MIC (Staphylococcus aureus [20]): 12.5 µg/mL; inhibition at 500 µg/mL [21]: 52.6%; inhibition zone (IZ) (Microsporum audouinii [22]): 10 mm; MIC (Bacillus subtilis [23]): 6 µg/mL; Time (Eudrilus [24]): 23.86 min; inhibition at 31.25 µg/mL [25]: 13.2%; CC50 [26]: 583 µM; inhibition zone (IZ) (Bacillus subtilis [27]): 16 mm; inhibition at 62.5 µg/mL [28]: 28.9%; MIC (Microsporum audouinii [29]): 25 µg/mL; inhibition at 62.5 µg/mL [30]: 10.7%; MIC (Pseudomonas aeruginosa [31]): 6 µg/mL; inhibition at 250 µg/mL [32]: 42.1%
Cc1cc2nc(-c3ccc(C(=O)N[C@@H](Cc4cnc[nH]4)C(=O)N[C@@H](Cc4ccc(O)cc4)C(=O)O)cc3)[nH]c2cc1C,3.57,10.7,7.14,> 883,0.37,17.47,17,21,17,17,25,16,12.5,0.226,11,7.14,6,13.44,29.02,23,MIC (Staphylococcus aureus [20]): 12.5 µg/mL; inhibition at 500 µg/mL [21]: 26.3%; inhibition zone (IZ) (Microsporum audouinii [22]): 10 mm; MIC (Bacillus subtilis [23]): 6 µg/mL; Time (Eudrilus [24]): 23.08 min; inhibition at 31.25 µg/mL [25]: 13.2%; CC50 [26]: > 883 µM; inhibition zone (IZ) (Bacillus subtilis [27]): 13 mm; inhibition at 62.5 µg/mL [28]: 10.5%; MIC (Microsporum audouinii [29]): 25 µg/mL; inhibition at 62.5 µg/mL [30]: 3.57%; MIC (Pseudomonas aeruginosa [31]): 12.5 µg/mL; inhibition at 250 µg/mL [32]: 18.4%
CC(C)[C@H](NC(=O)c1cc(-c2nc3ccc([N+](=O)[O-])cc3[nH]2)ccc1O)C(=O)N[C@@H](Cc1ccccc1)C(=O)N[C@@H](Cc1cnc[nH]1)C(=O)O,3.57,10.7,7.14,> 718,0.326,11.87,19,26.3,16,19,12.5,13,6,0.174,11,7.14,6,11.55,22.79,24,MIC (Staphylococcus aureus [20]): 12.5 µg/mL; inhibition at 500 µg/mL [21]: 42.1%; inhibition zone (IZ) (Microsporum audouinii [22]): 12 mm; MIC (Bacillus subtilis [23]): 6 µg/mL; Time (Eudrilus [24]): 21.72 min; inhibition at 31.25 µg/mL [25]: 10.5%; CC50 [26]: > 718 µM; inhibition zone (IZ) (Bacillus subtilis [27]): 13 mm; inhibition at 62.5 µg/mL [28]: 21%; MIC (Microsporum audouinii [29]): 12.5 µg/mL; inhibition at 62.5 µg/mL [30]: 3.57%; MIC (Pseudomonas aeruginosa [31]): 12.5 µg/mL; inhibition at 250 µg/mL [32]: 28.9%
COC(=O)CNC(=O)[C@H](CC(C)C)NC(=O)[C@@H]1CCCN1C(=O)[C@H](Cc1cnc[nH]1)NC(=O)c1cc(-c2nc3ccc([N+](=O)[O-])cc3[nH]2)ccc1O (X2-HPLG-OMe),3.57,28.7,21.4,> 697,0.334,13.76,20,23.7,14,17,12.5,15,6,0.188,10,10.7,6,11.23,21.72,24,MIC (Staphylococcus aureus [20]): 12.5 µg/mL; inhibition at 500 µg/mL [21]: 39.5%; inhibition zone (IZ) (Microsporum audouinii [22]): 12 mm; MIC (Bacillus subtilis [23]): 6 µg/mL; Time (Eudrilus [24]): 20.33 min; inhibition at 31.25 µg/mL [25]: 28.7%; CC50 [26]: > 697 µM; inhibition zone (IZ) (Bacillus subtilis [27]): 14 mm; inhibition at 62.5 µg/mL [28]: 15.8%; MIC (Microsporum audouinii [29]): 6 µg/mL; inhibition at 62.5 µg/mL [30]: 7.14%; MIC (Pseudomonas aeruginosa [31]): 6 µg/mL; inhibition at 250 µg/mL [32]: 31.6%

# — ChEMBL document CHEMBL1146375, “Synthetic studies on novel benzimidazolopeptides with antimicrobial, cytotoxic and anthelmintic potential” (2007)
